In ChEMBL document CHEMBL1122185, “Tricyclics with analgesic and antidepressant activity. 2. [[(Alkylamino)ethyl]thio]dibenzo[b,f]thiepins and 10,11-dihydro derivatives” (1982):
Where “and” joins values, the source holds several entries; their conditions need not be identical. Equal values may be shown once.

Columns and labels:
Type in all cases: functional
[1] = test system: Mus musculus; assay: Analgesic activity was determined for delay in response to noxious heat stimuli after subcutaneous administration in mice, in tail flick assay; details: for ED50: sc
In short: (§1)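 D'Amour-Smith tail-flick method in mice: delay in response to a noxious heat stimulus. Compounds were given in a vehicle of distilled water with a few drops of Tween 80. ED50 was calculated by linear-regression analysis with 95% confidence limits.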

[2] = test system: Mus musculus; assay: Analgesic activity was determined for inhibition of phenyl-p-quinone-induced writhing (PQW) after subcutaneous administration in mice; details: for ED50: sc
In short: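 Mice were given phenyl-p-quinone to induce writhing, and inhibition of writhing was scored after subcutaneous dosing. The vehicle was distilled water with a few drops of Tween 80. ED50 was obtained by linear regression with 95% confidence limits.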

[3] = test system: Mus musculus; assay: Antidepressant activity was determined to prevent tetrabenazine-induced ptosis(TBZ) after oral administration in mice
In short: (§2)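 Mouse model measuring prevention of tetrabenazine-induced ptosis, with dosing orally or intraperitoneally. The vehicle was distilled water with a few drops of Tween 80. ED50 values were calculated by linear-regression analysis, with 95% confidence limits in parentheses.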

[4] = test system: Rattus norvegicus; assay: Antidepressant activity was determined for potentiation of head twitching induced by 5-hydroxytryptophan-(5-HTP) after intraperitoneal administration in pargyline-pretreated rats; details: ip
In short: (§3)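 In pargyline-pretreated rats, potentiation of 5-hydroxytryptophan-induced head twitching (stereotypy) was measured after intraperitoneal dosing. The vehicle was distilled water plus a few drops of Tween 80. ED50 was derived by linear regression with 95% confidence limits.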

[5] = test system: Mus musculus; assay: Antidepressant activity was determined to prevent tetrabenazine-induced ptosis(TBZ) after oral administration in mice.(value in parentheses indicates 95% confidence limits).; in short: as §2
[6] = test system: Mus musculus; assay: Analgesic activity was determined for delay in response to noxious heat stimuli after intraperitoneal administration in mice, in tail flick assay; in short: as §1
[7] = test system: Mus musculus; assay: Antidepressant activity was determined to prevent tetrabenazine-induced ptosis(TBZ) after intraperitoneal administration in mice; details: ip; in short: as §2
[8] = test system: Rattus norvegicus; assay: Antidepressant activity was determined for potentiation of head twitching induced by 5-hydroxytryptophan-(5-HTP) after intraperitoneal administration in pargyline-pretreated rats,; details: ip; in short: as §3
[9] = Mus musculus, po, read-out: ED50

Row | SMILES | ED50 [1] [mg/kg] | ED50 [2] [mg/kg] | ED50 [3, 9] [mg/kg] | ED50 [4] [mg/kg] | further results
1 | CC(C)=CCN1CC[C@]2(C)c3cc(O)ccc3C[C@H]1[C@H]2C [(+)-PENTAZOCINE] | 14.6 | 2.4 | – | – | –
2 | CN(C)CCSC1=Cc2ccccc2Sc2ccccc21 | > 25 | – | > 20 | > 10 | Inhibition [2]: 64%
3 | CN(C)CCSC1=Cc2ccccc2Sc2ccc(F)cc21 | > 25 | > 10 | – | > 10 | ED50 [5]: 3.6 mg/kg
4 | CNCCSC1Cc2ccccc2Sc2ccc(F)cc21 (stereo unspecified) | – | 2.9 | 1.5 | 8.1 | Inhibition [6]: 60%; ED50 [7]: 0.28 mg/kg
5 | CN(C)CCCN1c2ccccc2CCc2ccccc21 [IMIPRAMINE] | > 25 | 10.7 | – | > 10 | ED50 [3]: 2.8 mg/kg and 1.3 mg/kg
6 | CNCCSC1=Cc2ccccc2Sc2ccc(O)cc21 | > 25 | > 10 | 2 | > 10 | –
7 | CNCCSC1=Cc2ccccc2Sc2ccccc21 | > 25 | – | – | > 10 | ED50 [5]: 23.9 mg/kg
8 | CN(C)CCSC1Cc2ccccc2Sc2ccccc21 (stereo unspecified) | – | 3.3 | – | > 10 | Inhibition [3]: 60%; Inhibition [1]: 60%
9 | CN(C)CCSC1=Cc2ccccc2Sc2ccc(Cl)cc21 | > 25 | 14.6 | 3.7 | > 10 | –
10 | CNCCSC1=Cc2ccccc2Sc2ccc(F)cc21 | – | 8.9 | 5.2 | > 10 | Inhibition [1]: 50%
11 | CN(C)CCSC1Cc2ccccc2Sc2ccc(F)cc21 (stereo unspecified) | > 25 | 9 | 1.2 | – | ED50 [3]: 0.91 mg/kg; ED50 [8]: > 10 mg/kg
12 | CN(C)CCSC1Cc2ccccc2Sc2ccc(Cl)cc21 (stereo unspecified) | > 25 | > 10 | – | > 10 | –
13 | CNCCSC1Cc2ccccc2Sc2ccc(Cl)cc21 (stereo unspecified) | – | 4.4 | – | 50 | ED50 ([6]; ip): 63.6 mg/kg
14 | CNCCSC1Cc2ccccc2Sc2ccccc21 (stereo unspecified) | – | 4.2 | 8 | > 10 | Inhibition [1]: 60%
15 | CNCCSC1=Cc2ccccc2Sc2ccc(Cl)cc21 | > 25 | 12.5 | – | > 10 | –
